According to ChEMBL document CHEMBL4028892, “Discovery of a 1-Methyl-3,4-dihydronaphthalene-Based Sphingosine-1-Phosphate (S1P) Receptor Agonist Ceralifimod (ONO-4641). A S1P1 and S1P5 Selective Agonist for the Treatment of Autoimmune Diseases” (J Med Chem, 2017):
pEC50, pKi: −log10 of the molar value. Calls of active or inactive are those of the source. The rule behind the calls is not given here.

Tests used:
[1] = target: T1, Sphingosine 1-phosphate receptor 3 (Homo sapiens, UniProt Q99500); experiment: Displacement of [33P]-S1P from human S1P3 receptor expressed in CHO-K1 cells after 60 mins by scintillation counting method; format: cell-based
[2] = Total clearance in Crl:CD(SD) rat at 0.1 mg/kg, iv by LC-MS/MS analysis; format: ADME, organism-based; conditions: in vivo
Procedure, shortened: (§1)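 Single intravenous or oral dose of 0.1 mg/kg to male Crl:CD(SD) rats and to monkeys. Values are means of three animals with SD.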

[3] = Cmax in Crl:CD(SD) rat at 0.1 mg/kg, po by LC-MS/MS analysis; format: ADME, organism-based; design: dose 0.1 mg/kg, route oral; conditions: in vivo; procedure, shortened: as §1
[4] = Half life in Crl:CD(SD) rat at 0.1 mg/kg, po by LC-MS/MS analysis; format: ADME, organism-based; conditions: in vivo; procedure, shortened: as §1
[5] = target: T1, Sphingosine 1-phosphate receptor 3; experiment: Agonist activity at human S1P3 receptor expressed in CHO-K1 cells assessed as increase in S1P-stimulated calcium influx preincubated for 5 mins followed by S1P stimulation measured every 3 secs by fluorescence method; format: cell-based
[6] = test system: Cynomolgus monkey; experiment: Decrease in peripheral lymphocyte levels in unrestrained conscious cynomolgus monkey at 0.01 to 0.03 mg/kg, po administered as single dose measured after 4 to 24 hrs by automated hematology analyzer; format: functional, organism-based; conditions: Macaca fascicularis
Procedure, shortened: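 Single oral doses of 0.01 and 0.03 mg/kg to monkeys. Peripheral lymphocyte counts were followed from 4 to 24 h after administration.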

[7] = target: Sphingosine 1-phosphate receptor 5 (Homo sapiens, UniProt Q9H228); experiment: Agonist activity at human S1P5 receptor expressed in CHO-K1 cells assessed as inhibition of forskolin-stimulated cAMP accumulation after 30 mins by ELISA; format: functional, cell-based
[8] = AUC (infinity) in cynomolgus monkey at 0.1 mg/kg, iv by LC-MS/MS analysis; format: ADME, organism-based, Macaca fascicularis; design: dose 0.1 mg/kg, time infinity, route intravenous; conditions: in vivo; procedure, shortened: as §1
[9] = Plasma concentration in unrestrained conscious cynomolgus monkey at 100 mg/kg, po measured at 24 hrs; format: ADME, organism-based, Macaca fascicularis
Procedure, shortened: (§2)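 Single oral dose of 1, 10 or 100 mg/kg to unrestrained conscious monkeys. Heart rate was followed from 4 to 24 h after dosing and its decrease expressed against the pretreatment value. Plasma concentration was sampled at 4 and 24 h.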

[10] = Oral bioavailability in cynomolgus monkey at 0.1 mg/kg by LC-MS/MS analysis; format: ADME, organism-based, Macaca fascicularis; conditions: in vivo; procedure, shortened: as §1
[11] = AUC (infinity) in Crl:CD(SD) rat at 0.1 mg/kg, po by LC-MS/MS analysis; format: ADME, organism-based; design: dose 0.1 mg/kg, time infinity, route oral; conditions: in vivo; procedure, shortened: as §1
[12] = Plasma concentration in unrestrained conscious cynomolgus monkey at 100 mg/kg, po measured at 4 hrs; format: ADME, organism-based, Macaca fascicularis; procedure, shortened: as §2

T1 sequence (Q99500 whole entry): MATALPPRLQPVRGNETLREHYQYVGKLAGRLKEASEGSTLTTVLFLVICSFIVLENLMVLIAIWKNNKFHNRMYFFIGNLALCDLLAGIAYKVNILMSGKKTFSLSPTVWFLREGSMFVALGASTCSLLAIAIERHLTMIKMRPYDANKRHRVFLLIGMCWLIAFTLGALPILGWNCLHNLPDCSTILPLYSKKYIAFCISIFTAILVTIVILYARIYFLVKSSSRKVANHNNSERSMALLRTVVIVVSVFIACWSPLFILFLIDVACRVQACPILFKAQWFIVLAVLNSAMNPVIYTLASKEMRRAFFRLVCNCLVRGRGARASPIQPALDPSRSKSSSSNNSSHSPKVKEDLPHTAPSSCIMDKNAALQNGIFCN
Sequence of Sphingosine 1-phosphate receptor 5 (Q9H228 whole entry): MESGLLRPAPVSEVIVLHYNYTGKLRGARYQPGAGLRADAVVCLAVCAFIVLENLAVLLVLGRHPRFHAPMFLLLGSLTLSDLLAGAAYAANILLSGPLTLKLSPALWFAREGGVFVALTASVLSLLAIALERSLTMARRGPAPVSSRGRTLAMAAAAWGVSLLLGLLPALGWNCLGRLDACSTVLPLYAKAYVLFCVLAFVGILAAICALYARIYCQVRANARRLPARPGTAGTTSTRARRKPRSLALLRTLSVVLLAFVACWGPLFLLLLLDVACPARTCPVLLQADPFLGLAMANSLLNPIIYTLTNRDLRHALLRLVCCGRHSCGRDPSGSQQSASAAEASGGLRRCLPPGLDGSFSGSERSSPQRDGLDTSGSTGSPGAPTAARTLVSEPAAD

CCCc1ccc(COc2ccc3c(c2)CCC(CN2CC(C(=O)O)C2)=C3C)c(OC)c1
pKi [1]: < 5.25
clearance [2]: 5.63 mL/min/kg
Cmax [3]: 7.47 ng/mL
half-life [4]: 17 h
pEC50 [5]: < 4.52
Activity [6]: Active
pEC50 [7]: 9.48
AUC(0-inf) [8]: 1640 ng·h/mL
concentration at 24 h [9]: 11100 ng/mL
bioavailability [10]: 66.5%
AUC(0-inf) [11]: 229 ng·h/mL
concentration at 4 h [12]: 13500 ng/mL
